Data on 23 compounds can be found in ChEMBL document CHEMBL4831495, “Discovery of novel BCR-ABL PROTACs based on the cereblon E3 ligase design, synthesis, and biological evaluation” (Eur J Med Chem, 2021).

For series [1], the system named is K562. The experiment in a line: Antiproliferative activity against human K562 cells assessed as cell growth inhibition measured after 48 hrs by CCK8 assay. The series is classed as functional, cell-based. The settings on record: K562, 48 h. In a few lines:
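Cells were seeded at 3000-20,000 per well and given 3-fold serial dilutions of compound in medium. After 2 days at 37 °C in 5% CO2, CCK-8 reagent was added for 2-4 h and absorbance was read at 450 nm.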

Series [2] in a line: Cmax in Wistar rat at 2 mg/kg, iv by LC-MS/MS analysis. The conditions noted are these: in vivo. On the set-up: route intravenous, dose 2 mg/kg. Type of series: ADME, organism-based. In a few lines:
(§1)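 Single intravenous dose of 2 mg/kg into the femoral vein of female Wistar rats, given as a solution in NMP/PEG200 (1:9, v/v). Plasma was collected by sublingual vein bleeding at 0.083, 0.25, 0.5, 1, 2, 4, 6, 8, 12 and 24 h from one group of rats (n = 3). Samples were extracted and quantified by LC-MS/MS, LOQ 2.5 ng/mL.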

Series [3] is described as follows: AUC (0 to t) in Wistar rat at 2 mg/kg, iv by LC-MS/MS analysis. Type of series: ADME, organism-based. On the set-up: dose 2 mg/kg. The settings on record: in vivo. In a few lines: as §1
Series [4] is described as follows: Apparent volume of distribution during terminal state in Wistar rat at 2 mg/kg, iv by LC-MS/MS analysis. Type of series: ADME, organism-based. The conditions noted are these: in vivo, read-out: Vz. In a few lines:
as §1

The nature of series [5]: Half life in Wistar rat at 2 mg/kg, iv by LC-MS/MS analysis. The series is classed as ADME, organism-based. The conditions noted are these: in vivo. The essentials:
as §1

A short description of series [6]: MRT (0 to t) in Wistar rat at 2 mg/kg, iv by LC-MS/MS analysis. The conditions noted are these: in vivo. Type of series: ADME, organism-based. In a few lines: as §1
Series [7] deals with Protein cereblon/Tyrosine-protein kinase ABL1/Breakpoint cluster region protein (Homo sapiens, UniProt P00519+P11274+Q96SW2). As to the kind of experiment: PROTAC activity at CRBN/Bcr-Abl in human K562 cells assessed as degrading activity by Western blotting analysis. The series is classed as cell-based.
Series [8] is described as follows: Tmax in Wistar rat at 2 mg/kg, iv by LC-MS/MS analysis. Type of series: ADME, organism-based. The settings on record: in vivo. The essentials: as §1
Series [9] is described as follows: Apparent volume of distribution during steady state in Wistar rat at 2 mg/kg, iv by LC-MS/MS analysis. Type of series: ADME, organism-based. The settings on record: in vivo, read-out: Vdss. The essentials: as §1
Series [10] is described as follows: Clearance in Wistar rat at 2 mg/kg, iv by LC-MS/MS analysis. The series is classed as ADME, organism-based. The conditions noted are these: in vivo. In a few lines:
as §1

For series [11], the system named is K562. The experiment in a line: Antitumor activity against human K562 cells xenografted in NOD-SCID mouse assessed as tumor growth inhibition at 5 mg/kg, po administered daily 10 days. The settings on record: 240 h, read-out: TGI. (In general: Xenograft models place foreign cells or tissue in a host animal.)

Chain of Protein cereblon/Tyrosine-protein kinase ABL1/Breakpoint cluster region protein (P00519 whole entry): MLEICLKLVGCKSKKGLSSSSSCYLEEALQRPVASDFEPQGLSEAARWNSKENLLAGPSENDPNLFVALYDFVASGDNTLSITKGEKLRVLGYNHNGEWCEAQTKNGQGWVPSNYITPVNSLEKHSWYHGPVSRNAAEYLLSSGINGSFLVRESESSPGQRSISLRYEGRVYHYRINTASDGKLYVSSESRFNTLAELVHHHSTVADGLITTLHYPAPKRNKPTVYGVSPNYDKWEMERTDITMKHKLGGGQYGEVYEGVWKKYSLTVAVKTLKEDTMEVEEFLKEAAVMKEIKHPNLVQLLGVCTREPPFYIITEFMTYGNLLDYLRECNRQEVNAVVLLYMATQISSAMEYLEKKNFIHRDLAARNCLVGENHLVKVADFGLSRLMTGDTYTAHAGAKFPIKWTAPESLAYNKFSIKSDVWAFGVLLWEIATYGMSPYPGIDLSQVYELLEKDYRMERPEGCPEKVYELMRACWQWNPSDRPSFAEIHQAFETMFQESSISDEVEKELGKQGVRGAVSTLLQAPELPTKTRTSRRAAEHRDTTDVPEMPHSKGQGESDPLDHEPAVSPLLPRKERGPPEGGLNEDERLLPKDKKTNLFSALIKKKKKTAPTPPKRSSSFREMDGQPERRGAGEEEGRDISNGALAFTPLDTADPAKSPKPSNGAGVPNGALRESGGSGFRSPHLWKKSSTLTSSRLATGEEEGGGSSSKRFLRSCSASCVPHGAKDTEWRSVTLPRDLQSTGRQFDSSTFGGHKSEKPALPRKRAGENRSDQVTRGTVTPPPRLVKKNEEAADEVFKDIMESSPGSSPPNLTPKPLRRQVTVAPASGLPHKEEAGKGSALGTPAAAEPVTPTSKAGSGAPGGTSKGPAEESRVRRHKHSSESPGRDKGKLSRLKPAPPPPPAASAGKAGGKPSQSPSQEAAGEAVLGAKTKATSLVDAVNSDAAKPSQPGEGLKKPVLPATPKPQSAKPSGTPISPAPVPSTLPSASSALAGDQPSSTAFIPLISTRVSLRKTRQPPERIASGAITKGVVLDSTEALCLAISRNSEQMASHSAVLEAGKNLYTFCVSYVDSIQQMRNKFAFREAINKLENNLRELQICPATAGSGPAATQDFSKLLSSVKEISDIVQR
Chain of Protein cereblon/Tyrosine-protein kinase ABL1/Breakpoint cluster region protein (P11274 whole entry): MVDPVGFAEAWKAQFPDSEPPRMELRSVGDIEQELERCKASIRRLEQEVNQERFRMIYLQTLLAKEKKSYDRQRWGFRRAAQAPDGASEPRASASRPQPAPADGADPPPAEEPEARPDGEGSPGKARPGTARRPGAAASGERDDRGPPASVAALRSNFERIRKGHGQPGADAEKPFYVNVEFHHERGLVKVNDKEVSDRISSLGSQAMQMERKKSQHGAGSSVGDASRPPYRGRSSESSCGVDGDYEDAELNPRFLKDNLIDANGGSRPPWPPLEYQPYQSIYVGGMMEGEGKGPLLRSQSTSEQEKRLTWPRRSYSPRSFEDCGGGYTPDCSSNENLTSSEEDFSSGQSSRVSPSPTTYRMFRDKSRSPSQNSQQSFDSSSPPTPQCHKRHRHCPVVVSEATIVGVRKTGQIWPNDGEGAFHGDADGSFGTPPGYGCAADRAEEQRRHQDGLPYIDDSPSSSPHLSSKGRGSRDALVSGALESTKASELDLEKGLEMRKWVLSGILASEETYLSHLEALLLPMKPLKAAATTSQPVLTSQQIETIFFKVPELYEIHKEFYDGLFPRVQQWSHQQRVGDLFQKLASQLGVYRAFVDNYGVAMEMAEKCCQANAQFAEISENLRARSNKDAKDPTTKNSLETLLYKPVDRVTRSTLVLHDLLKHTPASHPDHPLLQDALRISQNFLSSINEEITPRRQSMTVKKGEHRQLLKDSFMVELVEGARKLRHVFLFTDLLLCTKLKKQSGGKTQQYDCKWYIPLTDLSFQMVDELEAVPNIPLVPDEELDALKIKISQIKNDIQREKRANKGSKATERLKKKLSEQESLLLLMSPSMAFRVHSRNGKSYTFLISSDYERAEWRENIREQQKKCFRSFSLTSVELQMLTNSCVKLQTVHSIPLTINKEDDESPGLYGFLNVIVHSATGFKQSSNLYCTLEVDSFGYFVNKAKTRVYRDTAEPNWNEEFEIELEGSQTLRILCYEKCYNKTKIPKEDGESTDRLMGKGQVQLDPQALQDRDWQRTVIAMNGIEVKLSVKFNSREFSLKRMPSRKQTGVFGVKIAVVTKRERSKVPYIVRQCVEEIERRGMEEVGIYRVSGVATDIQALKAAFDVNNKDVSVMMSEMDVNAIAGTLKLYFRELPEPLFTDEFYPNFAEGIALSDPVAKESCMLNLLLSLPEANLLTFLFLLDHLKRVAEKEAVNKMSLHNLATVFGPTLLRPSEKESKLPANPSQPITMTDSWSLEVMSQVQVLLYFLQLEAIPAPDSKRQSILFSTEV
Chain of Protein cereblon/Tyrosine-protein kinase ABL1/Breakpoint cluster region protein (Q96SW2 whole entry): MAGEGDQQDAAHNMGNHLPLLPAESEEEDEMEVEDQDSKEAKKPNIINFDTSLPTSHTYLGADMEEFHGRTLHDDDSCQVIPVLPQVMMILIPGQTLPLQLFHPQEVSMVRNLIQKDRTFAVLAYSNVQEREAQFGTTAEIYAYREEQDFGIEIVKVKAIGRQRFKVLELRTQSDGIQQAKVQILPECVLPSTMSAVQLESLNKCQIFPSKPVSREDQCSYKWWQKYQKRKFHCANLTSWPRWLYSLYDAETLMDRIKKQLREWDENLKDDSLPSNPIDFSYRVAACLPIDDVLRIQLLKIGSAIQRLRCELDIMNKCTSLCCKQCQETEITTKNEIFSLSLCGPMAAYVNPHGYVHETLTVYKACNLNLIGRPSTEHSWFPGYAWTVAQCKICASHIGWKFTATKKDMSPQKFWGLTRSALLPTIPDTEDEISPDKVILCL

For `Cc1nc(Nc2ncc(C(=O)Nc3c(C)cccc3Cl)s2)cc(N2CCN(CCCCCCOCCOCCOCCCCCC(=O)Nc3cccc4c3C(=O)N(C3CCC(=O)NC3=O)C4=O)CC2)n1` (stereo not drawn), the IC50 (in general, the midpoint of a concentration-inhibition curve) with K562 [1] turned out to be 4.1 nM.
With `Cc1nc(Nc2ncc(C(=O)Nc3c(C)cccc3Cl)s2)cc(N2CCN(CCCCNc3cccc4c3C(=O)N(C3CCC(=O)NC3=O)C4=O)CC2)n1` (stereo not drawn), the peak concentration (Cmax) – broadly, the peak of the concentration-time curve – in [2] stood at 1450 ng/mL. Also, the exposure AUC(0-t) – broadly, exposure summed from dosing to a finite time, without extrapolation to infinity – in series [3] was 1330 ng·h/mL. The values for the Vd in series [4] and in [9] were 4.02 L/kg and 2.78 L/kg, respectively. For the same compound, the half-life (usually how long it takes for the measured level to halve) in series [5] was 116 min. Also, the MRT last – broadly, a mean duration of stay, worked out from the concentration-time curve – in [6] came to 93 min. For the same compound, the 50% degradation concentration (DC50) – broadly, the midpoint of the concentration-degradation curve – in [7] came to 2.7 nM. Moreover, the Tmax (commonly the time at which the peak concentration occurs) in series [8] is 4.8 min. Besides, in the series on K562 [1], the 50% inhibitory concentration (IC50) amounted to 0.28 nM. Moreover, the clearance (as a rule, a measure of how efficiently the substance is removed, as volume per time) in [10] was 24.1 mL/min/kg.
Turning to `Cc1nc(Nc2ncc(C(=O)Nc3c(C)cccc3Cl)s2)cc(N2CCN(C(=O)CCOCCNc3cccc4c3C(=O)N(C3CCC(=O)NC3=O)C4=O)CC2)n1` (stereo not drawn), the 50% degradation concentration (DC50) in series [7] amounted to 8.7 nM. The half-maximal inhibitory concentration (IC50) in the series with K562 [1] worked out at 18.4 nM.
In the same order, the values of `Cc1nc(Nc2ncc(C(=O)Nc3c(C)cccc3Cl)s2)cc(N2CCN(C(=O)CCOCCOCCOCCNc3cccc4c3C(=O)N(C3CCC(=O)NC3=O)C4=O)CC2)n1` (stereo not drawn) are 18.4 nM and 14.8 nM.
On the same counts, the results for `Cc1nc(Nc2ncc(C(=O)Nc3c(C)cccc3Cl)s2)cc(N2CCN(CCCCC(=O)Nc3cccc4c3C(=O)N(C3CCC(=O)NC3=O)C4=O)CC2)n1` (stereo not drawn) are 10.1 nM and 4.6 nM.
In the case of `Cc1nc(Nc2ncc(C(=O)Nc3c(C)cccc3Cl)s2)cc(N2CCN(C(=O)CCCCCCNc3cccc4c3C(=O)N(C3CCC(=O)NC3=O)C4=O)CC2)n1` (stereo not drawn), the half-maximal degradation concentration (DC50) in series [7] worked out at 9 nM. In addition, the concentration for half-maximal inhibition (IC50) in the series on K562 [1] amounted to 1.47 nM.
On the same counts, the results for `Cc1nc(Nc2ncc(C(=O)Nc3c(C)cccc3Cl)s2)cc(N2CCN(C(=O)CSc3cccc4c3CN(C3CCC(=O)NC3=O)C4=O)CC2)n1` (stereo not drawn) are 8.9 nM and 5.7 nM.
On the same counts, the results for `Cc1nc(Nc2ncc(C(=O)Nc3c(C)cccc3Cl)s2)cc(N2CCN(C(=O)CCOCCOCCOCCOCCOCCNc3cccc4c3C(=O)N(C3CCC(=O)NC3=O)C4=O)CC2)n1` (stereo not drawn) are 10.8 nM and 31.9 nM.
In the same order, the values of `Cc1nc(Nc2ncc(C(=O)Nc3c(C)cccc3Cl)s2)cc(N2CCN(CCSc3cccc4c3CN(C3CCC(=O)NC3=O)C4=O)CC2)n1` (stereo not drawn) are 2.7 nM and 0.51 nM.
Turning to `Cc1nc(Nc2ncc(C(=O)Nc3c(C)cccc3Cl)s2)cc(N2CCN(C(=O)CSc3cccc4c3C(=O)N(C3CCC(=O)NC3=O)C4=O)CC2)n1` (stereo not drawn), the DC50 in series [7] amounted to 5.6 nM. Besides, the 50% inhibitory concentration (IC50) in the series with K562 [1] turned out to be 3.2 nM.
Turning to `Cc1nc(Nc2ncc(C(=O)Nc3c(C)cccc3Cl)s2)cc(N2CCN(C(=O)CCCCNc3cccc4c3CN(C3CCC(=O)NC3=O)C4=O)CC2)n1` (stereo not drawn), the DC50 in series [7] came out at 11.1 nM. For the same compound, the IC50 with K562 [1] turned out to be 4.2 nM.
Consider `Cc1nc(Nc2ncc(C(=O)Nc3c(C)cccc3Cl)s2)cc(N2CCN(CCO)CC2)n1` [DASATINIB], for which the inhibition in vivo at 5 mg/kg in the series with K562 [11] stood at 95.1%.
Turning to `Cc1nc(Nc2ncc(C(=O)Nc3c(C)cccc3Cl)s2)cc(N2CCN(C(=O)CS(=O)(=O)c3cccc4c3C(=O)N(C3CCC(=O)NC3=O)C4=O)CC2)n1` (stereo not drawn), in series [7], the 50% degradation concentration (DC50) was 245 nM. Moreover, the 50% inhibitory concentration (IC50) in the series with K562 [1] turned out to be 206 nM.
For the compound `Cc1nc(Nc2ncc(C(=O)Nc3c(C)cccc3Cl)s2)cc(N2CCN(C(=O)CCOCCOCCOCCOCCNc3cccc4c3C(=O)N(C3CCC(=O)NC3=O)C4=O)CC2)n1` (stereo not drawn), in [7], the DC50 stood at 26.1 nM. In addition, the concentration for half-maximal inhibition (IC50) in the series on K562 [1] stood at 40.4 nM.
On the same counts, the results for `Cc1nc(Nc2ncc(C(=O)Nc3c(C)cccc3Cl)s2)cc(N2CCN(C(=O)CNc3cccc4c3C(=O)N(C3CCC(=O)NC3=O)C4=O)CC2)n1` (stereo not drawn) are 10 nM and 1.22 nM.
In the same order, the values of `Cc1nc(Nc2ncc(C(=O)Nc3c(C)cccc3Cl)s2)cc(N2CCN(C(=O)CCc3cccc4c3C(=O)N(C3CCC(=O)NC3=O)C4=O)CC2)n1` (stereo not drawn) are 95.4 nM and 2.84 nM.
Regarding `Cc1nc(Nc2ncc(C(=O)Nc3c(C)cccc3Cl)s2)cc(N2CCN(C(=O)CCCNc3cccc4c3C(=O)N(C3CCC(=O)NC3=O)C4=O)CC2)n1` (stereo not drawn), the 50% degradation concentration (DC50) in [7] amounted to 7.8 nM. Besides, the half-maximal inhibitory concentration (IC50) in the series on K562 [1] came to 5.5 nM.
The compound `Cc1nc(Nc2ncc(C(=O)Nc3c(C)cccc3Cl)s2)cc(N2CCN(C(=O)CCOCCOCCNc3cccc4c3C(=O)N(C3CCC(=O)NC3=O)C4=O)CC2)n1` (stereo not drawn) came in with a Cmax in series [2] of 1140 ng/mL. The area under the curve AUC(0-t) in [3] was found to be 496 ng·h/mL. Further, the Vd was 3.59 L/kg in series [4] and 1.93 L/kg in [9]. Moreover, the half-life in series [5] is 37.2 min. Also, the mean residence time (MRT last) in series [6] amounted to 27 min. In addition, the DC50 in [7] worked out at 17.5 nM. Moreover, the Tmax in series [8] is 4.8 min. The concentration for half-maximal inhibition (IC50) with K562 [1] is 8.05 nM. For the same compound, the clearance in series [10] was 67.1 mL/min/kg.
As for `Cc1nc(Nc2ncc(C(=O)Nc3c(C)cccc3Cl)s2)cc(N2CCN(C(=O)CCCC(=O)Nc3cccc4c3CN(C3CCC(=O)NC3=O)C4=O)CC2)n1` (stereo not drawn), the DC50 in series [7] came to 125 nM. Further, the IC50 in the series on K562 [1] is 1.03 nM.
As for `Nc1cccc2c1C(=O)N(C1CCC(=O)NC1=O)C2=O` (stereo not drawn) [POMALIDOMIDE], the half-inhibitory concentration (IC50) with K562 [1] is above 10000 nM.
Still for that read-out and setting: with `Nc1cccc2c1CN(C1CCC(=O)NC1=O)C2=O` (stereo not drawn) [LENALIDOMIDE] the figure was above 10000 nM.
In the case of `Cc1nc(Nc2ncc(C(=O)Nc3c(C)cccc3Cl)s2)cc(N2CCN(C(=O)COc3cccc4c3C(=O)N(C3CCC(=O)NC3=O)C4=O)CC2)n1` (stereo not drawn), the half-maximal degradation concentration (DC50) in series [7] is 11.1 nM. For the same compound, the IC50 in the series on K562 [1] was 7 nM.
Consider `Cc1nc(Nc2ncc(C(=O)Nc3c(C)cccc3Cl)s2)cc(N2CCN(C(=O)CCCCNc3cccc4c3C(=O)N(C3CCC(=O)NC3=O)C4=O)CC2)n1` (stereo not drawn), for which, in series [7], the half-maximal degradation concentration (DC50) came to 11 nM. Moreover, the IC50 with K562 [1] was 0.55 nM.
